Source: ChEMBL document CHEMBL3098105, “7,7'-Diazaindirubin--a small molecule inhibitor of casein kinase 2 in vitro and in cells” (Bioorg Med Chem, 2014)
pIC50: −log10 of the molar value.

Tests used:
Assay type in all cases: functional, cell-based
[1] = test system: MCF7; assay: Antiproliferative activity against human MCF7 cells after 3 days by SRB assay; details: MCF7, 72 h
Procedure, shortened: (§1)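 Cells grown at 37 °C, 5% CO2, with 10% heat-inactivated FBS: LXFL529L in RPMI 1640, MCF7 and HT29 in DMEM. Seeded, allowed 24 h growth, then exposed to the drug at various concentrations for 3 days in serum medium. Fixed with TCA for 1 h at 4 °C, stained with 0.4% SRB, eluted in 10 mM Tris pH 10.5, read at 570 nm as % T/C. IC50 taken from dose–response curves of at least three independent experiments.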

[2] = test system: HT-29; assay: Antiproliferative activity against human HT-29 cells after 3 days by SRB assay; details: HT-29, 72 h; procedure, shortened: as §1
[3] = Antiproliferative activity against human LXFL 529L cells after 3 days by SRB assay; details: 72 h; procedure, shortened: as §1

| SMILES | pIC50 [1] | pIC50 [2] | pIC50 [3] |
| --- | --- | --- | --- |
| O=C1Nc2ncccc2/C1=C1\C(=O)Nc2ncccc21 | < 4.00 | < 4.00 | < 4.00 |
| O=C1/C(=C2\Nc3ncccc3C2=O)Nc2ncccc21 | < 4.00 | < 4.00 | < 4.00 |
| O=C1Nc2ccccc2/C1=C1/Nc2ncccc2C1=O | 5.30 | < 5.00 | 5.36 |

Continued, in another order:

| pIC50 [1] | pIC50 [2] | SMILES | pIC50 [3] |
| --- | --- | --- | --- |
| 5.52 | < 5.00 | O=C1Nc2ncccc2/C1=C1/Nc2ccccc2C1=O | 5.54 |
| 5.40 | – | O=C1Nc2ccccc2/C1=C1/Nc2ccccc2C1=O [INDIRUBIN] | 5.00 |
